# Compounds with a hit are over-represented: about 2.2% of the library has one in this group of screens.
# UBC9 SUMO inh: blocks human SUMOylation mediated by UBC9; actives 0.36% (n = 290,000); P63279; HTRF SUMOylation assay, SAE1/SAE2 + UBC9, in vitro; AID 2006; inhibition, % at 35 µM; in the data active = inhibition above about 50%, passing the limit was not always enough
# Target sequence (P63279 whole entry, looked up): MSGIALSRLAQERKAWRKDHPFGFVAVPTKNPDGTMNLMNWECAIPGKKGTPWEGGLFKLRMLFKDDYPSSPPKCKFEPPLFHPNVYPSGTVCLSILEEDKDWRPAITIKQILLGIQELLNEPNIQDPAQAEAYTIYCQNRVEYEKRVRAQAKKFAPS
# PAD4 FP inh: blocks human protein arginine deiminase 4; Q9UM07; recombinant PAD4, RCA probe fluorescence polarization; inhibition, % at 6.36 µM; actives 0.41% (n = 330,000);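 active = percent inhibition above a cutoff equal to the mean of all tested compounds plus 3 SD, cut at about 15% in these data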;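 note: 0% = PAD4 with RCA probe and DMSO and 100% = probe without PAD4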
# Rin1 Abl inh: inhibitors of human Rin1-Abl protein interaction; AID 588664; inhibition, % at 7.35 µM; P00519+Q13671; actives 0.4% (n = 360,000); TR-FRET Rin1/Abl binding, biochemical; in the data active = inhibition above about 5%, passing the limit was not always enough
# GSTO1 counter: counter-screen for RBBP9 inhibitors: inhibitors of human GSTO1. recombinant GSTO1, activity-based probe fluorescence polarization. inhibition, % at 5.96 µM. actives 1.1% (n = 300,000). AID 1974;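 active = inhibition above the campaign mean inhibition plus 3 SD, cut at about 35% in these data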;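 note: 0% = GSTO1-1 with DMSO and 100% = wells lacking GSTO1-1 enzyme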
# Target sequence (P78417 whole entry, looked up): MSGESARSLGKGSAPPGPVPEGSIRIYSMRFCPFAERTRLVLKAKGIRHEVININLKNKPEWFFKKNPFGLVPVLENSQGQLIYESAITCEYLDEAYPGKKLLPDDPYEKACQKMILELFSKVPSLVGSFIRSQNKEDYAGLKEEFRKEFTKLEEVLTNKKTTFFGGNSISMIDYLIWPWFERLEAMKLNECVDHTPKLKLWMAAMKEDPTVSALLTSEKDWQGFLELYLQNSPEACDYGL
# Apaf-1 inh: blocks human Apaf-1 apoptosome activity; O14727; reconstituted apoptosome caspase-3 activity, DEVD-Rh110 fluorescence; inhibition, % at 20 µM; actives 0.71% (n = 330,000); AID 489030; active = inhibition of at least 40% at 20 µM;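 note: plate controls were DMSO wells for no effect and DEVD-CHO caspase inhibitor wells for full effect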
#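 Material: reconstituted apoptosome with Apaf-1, cytochrome c, caspase-9, procaspase-3, dATP; medium: pH 7.5 Hepes buffer with CHAPS, BSA, DTT; also added: cytochrome c and DEVD-Rh110 substrate; timing: 30 min plus 50 min, RT; signal: Rh110 fluorescence intensity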
# UBC13 inh: blocks human UBC13 polyubiquitin chain formation | actives 0.47% (n = 330,000) | inhibition, % at 20 µM | TR-FRET | AID 485273; in the data active = inhibition above about 45%, passing the limit was not always enough
# Target sequence (P61088 whole entry, looked up): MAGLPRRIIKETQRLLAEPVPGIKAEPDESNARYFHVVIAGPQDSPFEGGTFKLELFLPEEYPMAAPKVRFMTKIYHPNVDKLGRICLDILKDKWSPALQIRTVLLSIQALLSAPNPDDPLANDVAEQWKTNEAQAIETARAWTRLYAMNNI
# Rin1 Abl conf: confirmation of inhibitors of human Rin1-Abl interaction; actives 49% (n = 1,300); shares compounds with Rin1 Abl inh; TR-FRET Rin1-Abl binding, purified proteins; inhibition, % at 7.35 µM
# GFP quench: quenches GFP fluorescence, counter-screen for Rin1-Abl inhibitors; inhibitors/quenchers counterscreen; inhibition, % at 6.75 µM; actives 8.5% (n = 1,300); shares compounds with Rin1 Abl inh;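 note: ABL1-eGFP fusion protein alone without its partner RIN1-SBP; 0% = protein with vehicle and 100% = wells lacking protein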
# GFP quench DR: GFP fluorescence interference dose response | shares compounds with Rin1 Abl inh | GFP fluorescence interference/quenching counterscreen | IC50, µM | 230 tested, under 10 active; call rule not given here;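 note: ABL1-eGFP fusion protein alone without its RIN1 binding partner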
# The depositor's hits bear a star; . = no result shown; ! = not active in a repeat. Cut-off read from the data, not from the text of the source, unless noted: active = inhibition above about 6.5%; inactive = the rest.
SMILES,UBC9 SUMO inh,PAD4 FP inh,Rin1 Abl inh,GSTO1 counter,Apaf-1 inh,UBC13 inh,Rin1 Abl conf,GFP quench,others
CC1CCN(C(=O)c2[nH]cnc2C(=O)NC2CCN(C(=O)OC(C)(C)C)CC2)CC1,.,-8,10*,.,9,-10,4,-1,
C#CCOCCOCCOCCNc1nc(N2CCN(C(=O)[C@H](CCCCN)n3cc(CCC(=O)O)nn3)CC2)nc(N2CCN(C(=O)[C@H](Cc3ccc(O)cc3)n3cc(CCO)nn3)CC2)n1,.,.,3,.,.,.,.,.,
Cc1cc(N/N=C/c2ccc(O)cc2O)nc(-n2nc(C)cc2C)n1,4,0,12*,-3,.,.,10*,-1,
CCc1ccc2oc(C(=O)NCCc3ccc(S(N)(=O)=O)cc3)cc(=O)c2c1,-4,1,-1,-3,0,4,.,.,
Cc1ccc(C(=O)N(Cc2nnc(-c3ccccc3Cl)o2)C2CC2)o1,.,.,-2,.,.,.,.,.,
Cc1cccc(-n2c(N)c(-c3nc4ccccc4n3C)c3nc4ccccc4nc32)c1,-5,-2,12*,2,18,-4,-3,-2,
Cc1cccc(N2CCN(C(=O)COc3ccc4c(c3)CCC4)CC2C)c1 (configuration not stated),.,2,2,.,8,4,.,.,
Cc1ccc(C(=O)NCCc2nnc3ccc(SCC(=O)N4CCCC4)nn23)cc1,13,-2,15*,1,-6,-5,11*,-1,
N#Cc1ccc(NC(=O)Nc2cccc(C#N)c2)cc1,8,.,8.0*,.,.,.,-1,-3,
NC(=S)N=Nc1c(O)n(Cc2ccccc2)c2ccccc12,-19,-3,-2,8,-5,42,.,.,
Cc1cc(C(F)F)n2nc(C(=O)Nc3cccc(S(=O)(=O)N4CCOCC4)c3)nc2n1,11,-1,1,-1,7,-4,.,.,
Fc1ccc(-n2cc(-c3ccccc3)c3c(=S)nc[nH]c32)cc1,-1,-1,0,-5,16,43,.,.,
Cc1cccc(C)c1OCc1cc(C(=O)N2CCN(Cc3nccn3C)CC2)no1,4,4,-1,4,8,3,.,.,
COc1ccc(NC(=S)N2CCN(c3ccc4c(c3)C3CCN(C(=O)OCc5ccccc5)C4C3)CC2)c(OC)c1 (configuration not stated),.,.,2,.,.,.,.,.,
COc1cc(C2C=C(Nc3ccccc3)C(=O)N2c2ccccc2)ccc1O (configuration not stated),11,-13,7.1*,2,11,1,-3,-1,
CC(=O)Nc1ccc(N/C=C/C(=O)c2ccco2)cc1,12,-4,-3,2,5,-12,.,.,
O=C(Nc1cc(Cl)ccc1Cl)C1Cc2ccccc2O/C1=N\O (configuration not stated),-1,.,-1,.,-2,2,.,.,
Cn1c(=O)c2ncn(CC(=O)NCCOc3ccccc3)c2n(C)c1=O,-2,1,1,-6,-4,0,.,.,
c1ccc(CNc2ccccn2)cc1,19,9,-2,-2,13,-7,.,.,
CNC(=O)c1oc(-c2ccc(Cl)cc2)nc1C,11,-4,13*,4,0,-7,-3,0,
O=C(Nc1cccc(C(F)(F)F)c1)c1cccnc1NCCO,2,2,6.9*,0,-6,1,1,0,
C[C@H](CO)N1C[C@H](C)[C@@H](CN(C)Cc2ccc(-c3ccccc3)cc2)Oc2c(NS(=O)(=O)c3cccs3)cccc2C1=O,.,3,16*,.,26,8,16*,0,
Cc1ccc(OCCNC(=O)Cn2cnc3c(=O)n(C)c(=O)n(C)c32)cc1C,-19,1,10*,0,11,-4,0,-3,
C/C(=N/Nc1ccc(C(=O)O)cc1)c1ccc(O)c(O)c1O,12,2,29*,45*,21,-19,32*,8.4*,
CCN(CC)C(=O)[C@H]1C[C@H](CC(=O)NC/C=C(\C)CCC=C(C)C)C(=O)N2CCc3c([nH]c4ccc(Cl)cc34)[C@]12C,.,-1,-2,.,36,.,.,.,
SMILES,UBC9 SUMO inh,PAD4 FP inh,Rin1 Abl inh,GSTO1 counter,Apaf-1 inh,UBC13 inh,Rin1 Abl conf,GFP quench,others
COc1ccc(CCNC(=O)c2ccc(NC3=NC4CS(=O)(=O)CC4S3)cc2)cc1OC (configuration not stated),4,-3,18*,-2,-3,9,22*,-1,GFP quench DR=>68
COc1ccc(S(=O)(=O)N2CCC(CN3C(=O)c4cccc5cccc(c45)C3=O)CC2)cc1,15,-3,-3,-5,5,36,.,.,
CCn1cc(C(=O)NCCCOC(C)C)c(=O)c2cc(S(=O)(=O)N3CCC(C)CC3)ccc21,-3,0,13*,-3,8,0,1,-5,
COC(=O)c1ccccc1NC(=O)CN1CCN(c2ccccn2)CC1,4,-4,3,15,15,5,.,.,
CCOc1ccc(NS(=O)(=O)c2ccc3[nH]c(=O)[nH]c3c2)cc1,2,-3,2,0,-2,0,.,.,
COCCn1c(N)c(N(Cc2ccccc2)C(=O)c2ccc(N3CCCC3=O)cc2)c(=O)[nH]c1=O,.,.,3,.,.,.,.,.,
CC1=CC(C)(C)N(C(=O)CN2C(=O)c3ccccc3C2=O)c2ccc(C)cc21,16,1,-2,2,5,3,.,.,
O=C(CC1C(=O)NCCN1C(=O)c1ccc(F)cc1)OCc1ccccc1 (configuration not stated),4,-1,4,-8,-3,-1,.,.,
CCOc1ccc2nc(N(CCN(C)C)C(=O)c3cc4ccccc4cc3OC)sc2c1,-6,1,17*,1,25,19,17*,-2,GFP quench DR=>68
COc1ccc(CC(=O)OCC(=O)c2ccc(S(=O)(=O)N3CCCCC3)cc2)cc1,.,4,6,.,6,2,.,.,
O=C1CC(c2ccc(O)c(O)c2)Oc2c1ccc(O)c2O (configuration not stated),73*,6,49*,44*,-23,-26,46*,25*,
Cc1ccc(S(=O)(=O)N2CCN(C(=O)CSc3ccccn3)CC2)c(C)c1,.,1,8.2*,0,17,-7,2,0,
Cc1[nH]c(=O)[nH]c1C(=O)CCCCC(=O)OCC(=O)Nc1ccccn1,12,-6,90*,-1,-5,-1,97*,-1,
CC(=O)c1cccc(-c2ccnc3c2CC(C(=O)NCc2ccc(N4CCN(C)CC4)cc2)O3)c1 (configuration not stated),.,.,25*,.,.,.,18*,-1,GFP quench DR=>68
COc1ccccc1/C=[N+](\[O-])C1SC(=S)N(C)C1(C)C (configuration not stated),-6,1,6.8*,6,14,1,-3,0,
COC(=O)c1cnn(-c2ccccc2)c1/C=N/NC(=S)Nc1ccccc1,12,-4,1,6,11,7,.,.,

# Screening results (PubChem BioAssay)
